# Compounds with a hit are over-represented: about 3.9% of the library has one in this group of screens.
# APP 5'UTR act: activators of APP 5'UTR luciferase reporter, primary screen, SH-SY5Y cells; SH-SY5Y APP 5'UTR luciferase reporter, luminescence; zero percent = DMSO vehicle wells; activation, % at 2 µM; actives 1% (n = 190,000);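 active = activation above a set limit, based on mean plus 3 SD of controls, cut at about 140% in these data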
# STAT1 act: STAT1 signaling activators, primary screen, cell-based, HTS, luciferase reporter. actives 2.6% (n = 200,000). NIH 3T3 STAT1-luciferase reporter, IFN-gamma, luminescence; 100% = IFN-gamma alone, no compound. activation (% of control), % at 5.5 µM. AID 932, 2007;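 active = activation above the screen-wide mean activation plus 3 SD, cut at about 130% in these data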;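 note: raw ratio to IFN-gamma control signal so 100% means no change and 0% no light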
# FLuc stim CS: FLuc activators, initial screening, artefact control for FLuc-dependent activation tests, biochemical, ATPlite luminescence | activation factor at 10 µM | 200,000 tested, under 10 active | ATPlite luciferase biochemical, 10 min; 0 = ATP-free wells, 1 = DMSO control | Luciferin 4-monooxygenase (Photinus pyralis), P08659;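 active = luciferase activation factor, scaled between plate controls, of at least 2 with compound at 10 µM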
#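 test system = cell-free luciferase reagent | medium = PBS as buffer for the ATP substrate | dosing = test compounds dosed from 2 mM stocks in 100% DMSO | incubation = 10 min at ambient temperature | detection = luminescence measurement of luciferase light output | benchmarks = low control with PBS replacing ATP, high control enzyme plus ATP without compound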
# Rad51 HR inh: human RAD51 strand exchange inhibitors, primary screen, biochemical, fluorescence. hRad51 DNA strand exchange, fluorescence dequenching. inhibition, % at 10 µM. actives 0.085% (n = 200,000);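 active = inhibition above 40% at the single screening dose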;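 note: 0% = DMSO control wells and 100% = blanks with heterologous ssDNA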
# Target sequence (Q06609 whole entry, looked up): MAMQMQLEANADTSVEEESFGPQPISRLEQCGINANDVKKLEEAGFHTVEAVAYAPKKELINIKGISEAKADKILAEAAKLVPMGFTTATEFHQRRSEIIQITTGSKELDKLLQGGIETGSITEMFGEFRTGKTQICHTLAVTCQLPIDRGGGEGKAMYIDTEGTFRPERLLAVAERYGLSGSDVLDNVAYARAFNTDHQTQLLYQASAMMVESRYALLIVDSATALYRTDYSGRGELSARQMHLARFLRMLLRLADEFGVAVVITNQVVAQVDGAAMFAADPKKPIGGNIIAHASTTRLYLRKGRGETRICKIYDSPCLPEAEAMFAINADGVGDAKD
#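 material = hRad51 filaments on single-stranded DNA | reagent = Donor/quencher-labelled 47-bp dsDNA substrate | compound = 10 µM final, single point | schedule = strand-exchange reaction 15 min at room temperature | measured by = fluorescein emission 520 nm, excitation 485 nm | read-out basis = % inhibition versus plate control and blank means | benchmarks = plate controls and plate blanks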
# NF-kB neuron act: activators of NF-kB expression in neurons, primary screen, cell-based, HTS. AID 1239, 2008. fold change at 12.5 µM. human neuronal cells, NF-kB reporter expression; hits give high values. actives 1.6% (n = 190,000); in the data active = fold change above about 3.3
# FLuc inhib CS: firefly luciferase enzyme inhibitors, primary screen, artefact control for luciferase-based inhibitor screens, biochemical, luminescence, ATPLite | AID 1006, 2008 | inhibition, % at 10 µM | 10 min | Luciferin 4-monooxygenase (Photinus pyralis), P08659 | actives 1.5% (n = 200,000);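 active = inhibition above about 50% when tested at 10 µM, limit read from the data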
# Numbers without * were called inactive; / = not tested or not shown.
SMILES,APP 5'UTR act,STAT1 act,FLuc stim CS,Rad51 HR inh,NF-kB neuron act,FLuc inhib CS
Cc1cc(C(=O)COC(=O)c2ccccc2O)c(C)n1Cc1cccs1,7.6,31.4,0.1,0.1,0.23,89.6*
c1cnc2c(OCc3nc4ccccc4[nH]3)cccc2c1,/,143.5*,0.7,6.4,2.73,26.6
CC(=O)N1N=C(c2ccc(Cl)cc2)OC1c1ccc(C(C)C)cc1 (centres undefined),-10.4,133.0*,1.1,-9.1,1.63,-5.3
O=C1CCn2nc(-c3ccc(Cl)cc3)cc2N1,63.6,136.2*,1,-2.6,2.73,3.5
CC(C)(c1ccccc1)c1ccc(OCC(O)CNC2CCN(Cc3ccccc3)CC2)cc1 (centres undefined),-6.0,100.3,1,3.8,2.35,-4.5
O=C(Nc1ccc2c(c1)OCCO2)c1ccccn1,106.8,55.6,0.1,11.7,2.59,93.0*
COc1cc(/C=N/NC(=S)Nc2cccc(C(=O)O)c2)cc(OC)c1OC,-18.6,105.5,0.9,9.4,1.19,12.8
O=C(Nc1cc(Cl)ccn1)C1(c2ccccc2)CC1(Cl)Cl (centres undefined),/,/,/,13.7,/,/
CN(C(=O)c1cccs1)c1ccc(OCC(=O)N2CCC(C(N)=O)CC2)cc1,-19.8,92.0,0.9,-1.3,1.06,6.7
O=C(O)/C=C/c1cn(Cc2ccccc2)nc1-c1ccccc1,-1.1,112.5,1,44.4*,1.03,-2.5
O=C(COc1ccccc1[N+](=O)[O-])Nc1ccc2c(c1)OCO2,105.7,150.1*,0.4,/,/,58.3*
Cc1ccccc1NC(=S)NNC(=O)c1ccoc1C,90.7,110.7,1,-7.8,1.59,-4.6
Cc1ccc(C(=O)N[C@H](C(=O)Nc2cc(Cl)cc(Cl)c2)C(C)C)cc1,5.5,100.8,1,1.6,1.04,-1.9
O=C(Nc1ccccc1)Nc1ccc(C(=O)N2CCOCC2)cc1,54.6,113.2,0.4,-3.1,1.36,55.2*
COCC(C)NC(=O)c1cc(-c2cccc(OC)c2)on1 (centres undefined),23.2,133.7*,0.8,/,1.47,19.5
COc1ccc2oc(C(=O)C3CC3)c(N)c2c1,83.2,140.0*,0.8,30.0,2.63,19.2
Cc1nn(-c2ccccc2)c(N)c1N=Nc1ccc2ccccc2c1,75.9,140.2*,1,/,3.9*,-0.1
CCOC(=O)c1c(C)[nH]c(C(=O)COC(=O)C2CC2C)c1C (centres undefined),179.6*,150.5*,0.9,5.1,4.09*,13.3
COc1ccc(-c2cn3c(n2)CCC3)cc1,35.8,128.8*,0.8,-2.5,2.3,24.7
Cc1ccc2nc(N3C(=O)C(O)=C(C(=O)c4ccco4)C3c3cccs3)sc2c1 (centres undefined),170.5*,123.4,1,2.9,2.34,2.2
CCOc1ccc(/C=C/C(=O)c2c(O)c3ccccc3oc2=O)cc1,5.9,99.8,0.3,/,1.1,67.3*
CCOC(=O)N1CCN(c2nc(C)cc(C(F)(F)F)n2)CC1,23.9,89.4,1.1,3.6,4.86*,-6.5
COC(=O)CCC(=O)OC1(C)C(=O)C2=CN(C3CC3)C(c3ccc(OC)cc3)=CC2=C(Br)C1=O (centres undefined),/,/,/,52.4*,/,/
O=C(O)/C=C/c1ccc(Cn2ccnc2)cc1,/,/,/,5.4,/,/
Cc1ccc(OCC(=O)NCC(=O)Nc2ccc(F)cc2)c([N+](=O)[O-])n1,3.1,103.8,1,5.8,1.13,-3.0
SMILES,APP 5'UTR act,STAT1 act,FLuc stim CS,Rad51 HR inh,NF-kB neuron act,FLuc inhib CS
CC(=O)Nc1ccc(N/C=C/C(=O)c2ccc(C)o2)cc1,24.8,143.3*,0.7,5.3,1.29,32.5
N#Cc1cc2ccccc2nc1SCc1ccccn1,186.3*,147.3*,1,-6.8,5.26*,3.0
O=C(Nc1ccc2c(c1)OCCO2)c1ccccc1F,145.6*,121.9,0.2,2.8,5.15*,75.6*
Cc1ccc(NC(=O)C2CCCN(C(=O)c3ccc(Cl)cc3)C2)cc1S(=O)(=O)N1CCOCC1 (centres undefined),12.8,92.5,1,2.8,1.01,-4.9
CN(CC(=O)N1CCCCCC1)S(=O)(=O)c1ccc(F)cc1,49.3,114.6,0.9,20.5,1.74,8.6
CC(=O)CSc1nc2cc3c(cc2cc1C#N)OCCO3,101.2,86.0,0.7,-58.6,5.72*,29.6
COc1ccc(OCc2cccc(C(=O)Nn3cc([N+](=O)[O-])cn3)c2)cc1,25.1,20.9,0.3,1.5,7.4*,69.6*
CSc1ccc(/C=N/NC(=O)c2cccc(O)c2)cc1,158.8*,96.5,0.1,-1.3,4.45*,91.1*
Cc1ccc(-c2cnn(-c3cccc([N+](=O)[O-])c3)c2N)cc1,95.9,141.9*,0.7,-6.5,2.91,26.0
COc1cc(OC)cc(C(=O)N[C@H](C(=O)OCC(=O)Nc2sccc2C#N)C(C)C)c1,-11.4,98.5,1,-39.7,1.08,-2.5
CCOC(=O)Nc1ccc2c(C)cc(=O)oc2c1,37.3,109.5,0.9,-4.0,2.39,6.9
O=C(/C=C/c1ccccc1)c1ccc2c(c1)OCCCCO2,147.0*,139.7*,0.1,-2.1,2.64,87.9*
CCS(=O)(=O)N1Cc2ccccc2CC1C(=O)Nc1nc2ccccc2[nH]1 (centres undefined),181.9*,117.9,0.9,-8.9,0.86,8.1
Nc1cccc(-c2cn3cc(C(F)(F)F)cc(Cl)c3n2)c1,/,129.6*,0.3,0.5,6.79*,67.8*
CS(=O)(=O)N1c2ccccc2[C@]2(Br)C[C@H]3C(=O)N[C@@H](Cc4ccccc4)C(=O)N3[C@H]12,/,/,/,-6.2,/,/
COc1ccc(N(CC(=O)N/N=C/c2ccc3c(c2)OCO3)S(=O)(=O)c2ccccc2)cc1,7.2,110.1,1.1,22.9,1.26,-8.7
C=CCNC(=O)c1c(Cl)cnn1-c1ccc(C)cc1,103.9,138.7*,0.8,31.4,3.24,19.2
COc1ccc(Nc2oc(-c3ccc(OC)cc3)nc2C#N)cc1,/,/,/,7.6,/,/
O=C(COc1cccnc1[N+](=O)[O-])c1ccc(Cl)s1,/,/,/,-17.5,/,/
O=C(CCSc1ccccc1)N1CCCC1,76.1,134.3*,1,14.2,2.21,3.1
COc1ccc(Br)cc1/C=N/Nc1cccc(C(=O)O)c1,17.8,107.9,1,9.4,1.75,-2.9
COc1cccc(-c2cc(C(=O)Nc3ccccc3SC)no2)c1,50.5,129.2*,0.9,-7.6,1.32,9.2
COc1c(OC(C)=O)ccc(/C=C/c2ccc3cccc(OC)c3n2)c1[N+](=O)[O-],5.2,103.2,1.1,-6.7,1.23,-5.8
COc1ccc2nc(NC(=O)C3COc4ccccc4O3)sc2c1 (centres undefined),131.5,110.8,0.8,1.0,3.43*,15.4
Cc1ccc(Cl)c(OCC(=O)Nc2ccc3c(c2)OCCO3)c1,159.5*,123.2,0.8,4.4,3.84*,22.1
COc1ccc2nc(NC(=O)CCc3ccc(OC)c(OC)c3)sc2c1,0.2,106.1,1,12.6,1.04,-1.2
CCOC(=O)c1cc[nH]c1CC(=O)NC,/,/,/,10.1,/,/
